Tests used:
[1] = Selectivity index, ratio of CC50 for HFF cells to EC50 for VZV infected HFF cells; type: toxicity; conditions: human, read-out: Selectivity Index
Human alphaherpesvirus 3 [2] = assay: Antiviral activity against VZV infected HFF cells assessed as reduction in viral replication; type: functional, organism-based; conditions: Human alphaherpesvirus 3, HFF
[3] = Drug concentration in BALB/c mouse plasma at 11.4 mg/kg, po via gavage measured after 20 mins by LC-MS/MS analysis; type: ADME, organism-based
Summary of the method: (§1)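 BALB/c mice of both sexes (N = 15 per sex per group) received a single oral gavage dose: 11.4 mg/kg L-BHDU or an equimolar 22.5 mg/kg of the POM prodrug, in Cremophor–DMSO–saline (1:1:8). Three mice per group were bled by cardiac puncture under isoflurane at 20, 40, 60 and 120 min into heparin. Plasma (AZT internal standard, 20 ng/mL) was methanol-precipitated and L-BHDU quantified by LC-MS/MS (negative ESI).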

[4] = Drug concentration in BALB/c mouse plasma at 11.4 mg/kg, po via gavage measured after 40 mins by LC-MS/MS analysis; type: ADME, organism-based; summary of the method: as §1
[5] = Drug concentration in BALB/c mouse plasma at 11.4 mg/kg, po via gavage measured after 60 mins by LC-MS/MS analysis; type: ADME, organism-based; summary of the method: as §1
[6] = Selectivity index, ratio of CC50 for human ARPE-19 cells to EC50 for VZV infected human ARPE-19 cells; type: toxicity; conditions: VZV infected ARPE-19 cells, read-out: Selectivity Index
HFF = assay: Cytotoxicity against HFF cells assessed as cell growth inhibition upto 200 uM; type: toxicity, cell-based; conditions: human
[7] = Stability in mouse liver homogenate assessed as compound remaining at 0.3 ug/ml measured immediately by LC-MS/MS analysis; type: ADME, tissue-based; conditions: tissue homogenate, dose 0.3 µg/ml
Summary of the method: (§2)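 Liver homogenate from untreated BALB/c mice was spiked with prodrug at 0.3 μg/mL, with azidothymidine internal standard at 20 ng/mL final, and incubated at 37 °C. Reactions were stopped with 2 volumes of methanol at 0, 2, 4, 10, 30 and 60 min. Supernatants were dried and reconstituted in 50% methanol. Prodrug, L-BHDU and L-BHDU-MP were quantified by LC-MS/MS against calibration curves.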

[8] = Prodrug conversion in BALB/c mouse assessed as concentration of L-BHDU formation at 22.5 mg/kg, po via gavage measured after 60 mins by LC-MS/MS analysis; type: ADME, organism-based; conditions: in vivo, 1 h; summary of the method: as §1
[9] = Prodrug conversion in mouse liver homogenate assessed as concentration of L-BHDU formation at 0.3 ug/ml measured after 4 mins by LC-MS/MS analysis; type: ADME, tissue-based; conditions: dose 0.3 µg/ml; summary of the method: as §2
[10] = Prodrug conversion in BALB/c mouse assessed as concentration of L-BHDU formation at 22.5 mg/kg, po via gavage measured immediately by LC-MS/MS analysis; type: ADME, organism-based; conditions: in vivo
[11] = Prodrug conversion in BALB/c mouse assessed as concentration of L-BHDU formation at 22.5 mg/kg, po via gavage measured after 40 mins by LC-MS/MS analysis; type: ADME, organism-based; conditions: in vivo; summary of the method: as §1
Human alphaherpesvirus 3 [12] = assay: Antiviral activity against VZV expressing ORF57-TS mutant infected human ARPE-19 cells assessed as reduction in viral replication treated for 72 hrs by bioluminescence imaging analysis; type: functional, organism-based; conditions: Human alphaherpesvirus 3, ARPE-19, 72 h
[13] = Prodrug conversion in BALB/c mouse assessed as Cmax of L-BHDU at 22.5 mg/kg, po via gavage measured upto 120 mins by LC-MS/MS analysis; type: ADME, organism-based; design: dose 22.5 mg/kg, time < 120 min, route po; conditions: in vivo, 2 h; summary of the method: as §1
[14] = Prodrug conversion in BALB/c mouse assessed as concentration of L-BHDU formation at 22.5 mg/kg, po via gavage measured after 20 mins by LC-MS/MS analysis; type: ADME, organism-based; conditions: in vivo; summary of the method: as §1
[15] = Stability of compound in gastric juice; type: ADME; conditions: simulated gi fluid
[16] = Stability in mouse liver homogenate assessed as compound remaining at 0.3 ug/ml measured after 2 mins by LC-MS/MS analysis; type: ADME, tissue-based; conditions: tissue homogenate, dose 0.3 µg/ml; summary of the method: as §2
[17] = Stability in mouse liver homogenate assessed as compound remaining at 0.3 ug/ml measured after 30 mins by LC-MS/MS analysis; type: ADME, tissue-based; conditions: tissue homogenate, 0.5 h, dose 0.3 µg/ml; summary of the method: as §2
[18] = Stability in mouse liver homogenate assessed as compound remaining at 0.3 ug/ml measured after 10 mins by LC-MS/MS analysis; type: ADME, tissue-based; conditions: tissue homogenate, dose 0.3 µg/ml; summary of the method: as §2
[19] = Stability of compound in intestinal juice; type: ADME; conditions: simulated gi fluid
[20] = Prodrug conversion in mouse liver homogenate assessed as concentration of L-BHDU formation at 0.3 ug/ml measured after 30 mins by LC-MS/MS analysis; type: ADME, tissue-based; conditions: 0.5 h, dose 0.3 µg/ml; summary of the method: as §2
[21] = Stability in mouse liver homogenate assessed as compound remaining at 0.3 ug/ml measured after 4 mins by LC-MS/MS analysis; type: ADME, tissue-based; conditions: tissue homogenate, dose 0.3 µg/ml; summary of the method: as §2
[22] = Prodrug conversion in mouse liver homogenate assessed as concentration of L-BHDU formation at 0.3 ug/ml measured immediately by LC-MS/MS analysis; type: ADME, tissue-based; conditions: dose 0.3 µg/ml; summary of the method: as §2
[23] = Prodrug conversion in mouse liver homogenate assessed as concentration of L-BHDU formation at 0.3 ug/ml measured after 10 mins by LC-MS/MS analysis; type: ADME, tissue-based; conditions: dose 0.3 µg/ml; summary of the method: as §2
[24] = Prodrug conversion in mouse liver homogenate assessed as concentration of L-BHDU formation at 0.3 ug/ml measured after 2 mins by LC-MS/MS analysis; type: ADME, tissue-based; conditions: dose 0.3 µg/ml; summary of the method: as §2
[25] = Prodrug conversion in BALB/c mouse assessed as Tmax of L-BHDU at 22.5 mg/kg, po via gavage measured upto 120 mins by LC-MS/MS analysis; type: ADME, organism-based; conditions: in vivo, 2 h; summary of the method: as §1
[26] = Prodrug conversion in BALB/c mouse assessed as AUC of L-BHDU at 22.5 mg/kg, po via gavage measured upto 120 mins by LC-MS/MS analysis; type: ADME, organism-based; design: time < 120 min, dose 22.5 mg/kg, route po; conditions: in vivo, 2 h; summary of the method: as §1
[27] = Prodrug conversion in BALB/c mouse assessed as concentration of L-BHDU formation at 22.5 mg/kg, po via gavage measured after 120 mins by LC-MS/MS analysis; type: ADME, organism-based; conditions: in vivo, 2 h; summary of the method: as §1
[28] = Prodrug conversion in mouse liver homogenate assessed as concentration of L-BHDU formation at 0.3 ug/ml measured after 60 mins by LC-MS/MS analysis; type: ADME, tissue-based; conditions: in vitro, 1 h; summary of the method: as §2
Human alphaherpesvirus 3 [29] = assay: Antiviral activity against VZV infected human ARPE-19 cells assessed as reduction in viral replication treated for 72 hrs by bioluminescence imaging analysis; type: functional, organism-based; conditions: Human alphaherpesvirus 3, ARPE-19, 72 h
[30] = Cytotoxicity against human ARPE-19 cells assessed as reduction in cell viability treated for 72 hrs by neutral red assay; type: toxicity, cell-based
Summary of the method: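 ARPE-19 cells (DMEM, 10% heat-inactivated FBS, penicillin-streptomycin, amphotericin B; used within 30 passages) seeded 3 d, then exposed 72 h to a concentration range, higher than in antiviral runs, under the same conditions. Viability read by neutral red dye uptake; staurosporine as cell-death control. […] DMSO stocks diluted in DMSO and/or medium.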

[31] = Cytotoxicity against HFF cells assessed as reduction in cell viability; type: toxicity, cell-based; conditions: human
Human alphaherpesvirus 3 [32] = assay: Antiviral activity against VZV expressing ORF57-Luc infected human ARPE-19 cells assessed as reduction in viral replication treated for 72 hrs by bioluminescence imaging analysis; type: functional, organism-based; conditions: Human alphaherpesvirus 3, ARPE-19, 72 h
Human alphaherpesvirus 3 [33] = assay: Antiviral activity against VZV expressing ORF57-TKTS mutant infected human ARPE-19 cells assessed as reduction in viral replication treated for 72 hrs by bioluminescence imaging analysis; type: functional, organism-based; conditions: Human alphaherpesvirus 3, ARPE-19, 72 h
Human alphaherpesvirus 3 [34] = assay: Antiviral activity against VZV expressing ORF57-TK mutant infected human ARPE-19 cells assessed as reduction in viral replication treated for 72 hrs by bioluminescence imaging analysis; type: functional, organism-based; conditions: Human alphaherpesvirus 3, ARPE-19, 72 h

## O=c1[nH]c(=O)n([C@@H]2CO[C@H](CO)O2)cc1/C=C/Br
[1]
  selectivity ratio: > 909
Human alphaherpesvirus 3 [2]
  EC50: 250 nM
[3]
  concentration at 20 min: 5620 ng/mL
[4]
  concentration at 40 min: 4500 ng/mL
[5]
  concentration at 1 h: 6180 ng/mL
[6]
  selectivity ratio: > 3880
HFF
  Activity: Non-Toxic

## N[C@H](Cc1ccccc1)C(=O)OC[C@H]1OC[C@@H](n2cc(/C=C/Br)c(=O)[nH]c2=O)O1
[6]
  selectivity ratio: > 3480

## CC(C)C[C@H](N)C(=O)OC[C@H]1OC[C@@H](n2cc(/C=C/Br)c(=O)[nH]c2=O)O1
[6]
  selectivity ratio: > 2420

## NCC(=O)OC[C@H]1OC[C@@H](n2cc(/C=C/Br)c(=O)[nH]c2=O)O1
[6]
  selectivity ratio: > 2130

## CC[C@H](C)[C@H](N)C(=O)OC[C@H]1OC[C@@H](n2cc(/C=C/Br)c(=O)[nH]c2=O)O1
[6]
  selectivity ratio: > 1520

## C[C@@H](N)C(=O)OC[C@H]1OC[C@@H](n2cc(/C=C/Br)c(=O)[nH]c2=O)O1
[6]
  selectivity ratio: > 2960

## NC(=O)CC[C@H](N)C(=O)OC[C@H]1OC[C@@H](n2cc(/C=C/Br)c(=O)[nH]c2=O)O1
[6]
  selectivity ratio: > 794

## CC(C)(C)C(=O)OCOP(=O)(OCOC(=O)C(C)(C)C)OC[C@H]1OC[C@@H](n2cc(/C=C/Br)c(=O)[nH]c2=O)O1
[7]
  Stability: 0.599 µg/mL
[8]
  Drug metabolism: 13.543 µg/mL
[9]
  Drug metabolism: 0.142 µg/mL
[10]
  Drug metabolism: 0 µg/mL
[11]
  Drug metabolism: 14.044 µg/mL
Human alphaherpesvirus 3 [12]
  EC50: 1 nM
[13]
  Cmax: 10600 ng/mL
[14]
  Drug metabolism: 8.69 µg/mL
[15]
  Stability: Stable
[6]
  selectivity ratio: > 2810
[16]
  Stability: 3.094 µg/mL
[17]
  Stability: 3.777 µg/mL
[18]
  Stability: 4.488 µg/mL
[19]
  Stability: Stable
[20]
  Drug metabolism: 1.385 µg/mL
[21]
  Stability: 4.569 µg/mL
[22]
  Drug metabolism: 0.016 µg/mL
[23]
  Drug metabolism: 0.359 µg/mL
[24]
  Drug metabolism: 0.055 µg/mL
[25]
  Tmax: 40 min
[26]
  AUC: 1680 µg·min/mL
[27]
  Drug metabolism: 10.608 µg/mL
[28]
  Drug metabolism: 1.961 µg/mL

## N[C@@H](Cc1c[nH]c2ccccc12)C(=O)OC[C@H]1OC[C@@H](n2cc(/C=C/Br)c(=O)[nH]c2=O)O1
[6]
  selectivity ratio: > 1550

## O=C(OC[C@H]1OC[C@@H](n2cc(/C=C/Br)c(=O)[nH]c2=O)O1)[C@@H]1CCCN1
[6]
  selectivity ratio: > 1930

## CCCCCCCCCCCCCCCCOCCCOP(=O)(OC[C@H]1OC[C@@H](n2cc(/C=C/Br)c(=O)[nH]c2=O)O1)Oc1ccccc1 (stereo not given in full)
Human alphaherpesvirus 3 [29]
  EC50: 526 nM
[6]
  selectivity ratio: 35
[30]
  CC50 at 72 h: 18500 nM

## CC(C)[C@H](N)C(=O)OC[C@H]1OC[C@@H](n2cc(/C=C/Br)c(=O)[nH]c2=O)O1
[6]
  selectivity ratio: > 709

## CC(C)(N)C(=O)OC[C@H]1OC[C@@H](n2cc(/C=C/Br)c(=O)[nH]c2=O)O1
[6]
  selectivity ratio: > 2600

## CC(C)[C@@H](N)C(=O)OC[C@H]1OC[C@@H](n2cc(/C=C/Br)c(=O)[nH]c2=O)O1
[31]
  CC50: > 200000 nM
[6]
  selectivity ratio: > 3320

## CC(C)C(=O)OCOP(=O)(OCOC(=O)C(C)C)OC[C@H]1OC[C@@H](n2cc(/C=C/Br)c(=O)[nH]c2=O)O1
Human alphaherpesvirus 3 [29]
  EC50: 34 nM
Human alphaherpesvirus 3 [12]
  EC50: 8 nM
Human alphaherpesvirus 3 [32]
  EC50: 40 nM
Human alphaherpesvirus 3 [33]
  EC50: > 2000 nM
[6]
  selectivity ratio: > 2920
[30]
  CC50 at 72 h: > 100000 nM
Human alphaherpesvirus 3 [34]
  EC50: > 2000 nM

## N[C@@H](Cc1ccc(O)cc1)C(=O)OC[C@H]1OC[C@@H](n2cc(/C=C/Br)c(=O)[nH]c2=O)O1
[6]
  selectivity ratio: > 826

## CCCCCCCCCCCCCCCCCCOCCOP(=O)(OC[C@H]1OC[C@@H](n2cc(/C=C/Br)c(=O)[nH]c2=O)O1)Oc1ccccc1 (stereo not given in full)
Human alphaherpesvirus 3 [29]
  EC50: 100 nM
Human alphaherpesvirus 3 [12]
  EC50: 1 nM
Human alphaherpesvirus 3 [32]
  EC50: 820 nM
Human alphaherpesvirus 3 [33]
  EC50: > 2000 nM
[6]
  selectivity ratio: 339
[30]
  CC50 at 72 h: 33900 nM
Human alphaherpesvirus 3 [34]
  EC50: > 2000 nM

Source: ChEMBL document CHEMBL5338764, “Prodrug Strategies for the Development of β-l-5-((E)-2-Bromovinyl)-1-((2S,4S)-2-(hydroxymethyl)-1,3-(dioxolane-4-yl))uracil (l-BHDU) against Varicella Zoster Virus (VZV)” (J Med Chem, 2023)
